Laboratory results reported in ChEMBL document CHEMBL3784950, “Higginsianins A and B, Two Diterpenoid α-Pyrones Produced by Colletotrichum higginsianum, with in Vitro Cytostatic Activity” (J Nat Prod, 2016).
pIC50: −log10 of the molar value. Activity calls are given as the source filed them. No cut-off for these calls is given here.

How the values were obtained:
[1] = (§1) Antiproliferative activity against human Hs683 cells assessed as cell viability after 72 hrs by MTT assay; format: functional, cell-based; conditions: Hs 683, 72 h
In short: (§2)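 Cells cultured 72 h with compound; MTT conversion to formazan read by spectrophotometry as a measure of metabolically active cells. IC50 is the concentration that reduces growth by 50% relative to control optical density. Six replicates per condition; one or two independent sextuplicate experiments.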

A549 = assay: Antiproliferative activity against human A549 cells assessed as cell viability after 72 hrs by MTT assay; format: functional, cell-based; conditions: for pIC50: A549, 72 h; in short: as §2
MCF7 = assay: Antiproliferative activity against human MCF7 cells assessed as cell viability after 72 hrs by MTT assay; format: functional, cell-based; conditions: for pIC50: MCF7, 72 h; in short: as §2
SK-MEL-28 = assay: Antiproliferative activity against human SK-MEL-28 cells assessed as cell viability after 72 hrs by MTT assay; format: functional, cell-based; conditions: for pIC50: SK-MEL-28, 72 h; in short: as §2
[2] = (§3) Antiproliferative activity against mouse B16F10 cells assessed as cell viability after 72 hrs by MTT assay; format: functional, cell-based; conditions: B16-F10, 72 h; in short: as §2
[3] = (§4) Antiproliferative activity against human U373 cells assessed as cell viability after 72 hrs by MTT assay; format: functional, cell-based, U-373MG ATCC; conditions: U373 MG; in short: as §2
Hs 683 [4] = assay: Cytostatic activity against human Hs683 cells assessed as morphological changes at 1 uM after 48 hrs by phase contrast microscopic analysis; format: functional, cell-based
In short: (§5)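 Phase-contrast microscopy of Hs683 glioma cells treated at 1 versus 50 μM, judging cytostatic versus cytotoxic morphology.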

Hs 683 [5] = assay: Cytotoxicity against human Hs683 cells assessed as morphological changes at 50 uM after 48 hrs by phase contrast microscopic analysis; format: functional, cell-based; in short: as §5
[6] = Antiproliferative activity against human Hs683 cells assessed as growth inhibition at 1 uM after 72 hrs by quantitative video microscopic analysis relative to control; format: functional; conditions: Hs 683, 72 h, read-out: GI
In short: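 Hs683 cells filmed by computer-assisted phase-contrast microscopy at 1 μM and 40 μM versus control. Global growth is the cell count on the last image divided by that on the first, taken at 24, 48 and 72 h. The GGR index is treated global growth divided by control global growth. Run once in duplicate; mean ± SEM.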

[7] = Stability in human Hs683 cells assessed as photosensitivity at 1 to 40 uM by quantitative video microscopic analysis; format: ADME, cell-based; conditions: hs 683, 40 µM
[8] = Stability in human Hs683 cells assessed as photoactivity at 1 to 40 uM by quantitative video microscopic analysis; format: ADME, cell-based; conditions: hs 683, 40 µM
Hs 683 [9] = assay: as §1; format: functional, cell-based; in short: as §2
U-373MG ATCC = assay: as §4; format: functional, cell-based; in short: as §2
B16-F10 = assay: as §3; format: functional, cell-based; in short: as §2

Row | Compound | pIC50 [1] | pIC50 (A549) | pIC50 (MCF7) | pIC50 (SK-MEL-28) | pIC50 [2] | pIC50 [3] | Activity (Hs 683 [4]) | Activity (Hs 683 [5]) | inhibition of growth at 1 µM [6] [%] | Stability [7] | Stability [8] | Activity (Hs 683 [9]) | Activity (U-373MG ATCC) | Activity (A549) | Activity (MCF7) | Activity (SK-MEL-28) | Activity (B16-F10)
1 | C=C1CC[C@@H]2[C@](C)(CC[C@H]3CO[C@H](C=C(C)C)C[C@]32C)[C@@H]1Cc1c(O)c(C)c(C)oc1=O | 4.31 | 4.46 | 4.62 | 4.29 | 4.60 |  |  |  |  |  |  |  |  |  |  |  | 
2 | C=C1CC[C@@H]2[C@](C)(CC[C@H]3O[C@H](C=C(C)C)C[C@@]23C)[C@@H]1Cc1c(O)c(C)c(C)oc1=O | 6.00 | 4.48 | 4.72 | 4.14 | 6.00 | 4.20 | Active | Active | 50 | Stable | Stable |  |  |  |  |  | 
3 | C=C1CC[C@@H]2[C@](C)(CC[C@H]3O[C@H](C=C(C)C)C[C@@]23C)[C@@H]1Cc1c(OC(C)=O)c(C)c(C)oc1=O | 6.00 | 4.33 | 4.39 | 4.08 | 5.70 |  |  |  |  |  |  |  |  |  |  |  | 
4 | C=C1CC[C@H]2[C@](C)(CCC=C(C)C)[C@H](O)CC[C@]2(C)[C@@H]1Cc1c(O)c(C)c(C)oc1=O | 5.70 | 4.54 | 5.70 | 4.06 | 5.52 | 4.08 |  |  |  |  |  |  |  |  |  |  | 
5 | C=C1CC[C@@H]2[C@](C)(CC[C@H](O)[C@@]2(C)CCC=C(C)C)[C@@H]1Cc1c(O)c(C)c(C)oc1=O |  |  |  |  |  |  |  |  |  |  |  | inactive | inactive | inactive | inactive | inactive | inactive
6 | C=C1CC[C@H]2[C@]3(C)C[C@@H](C=C(C)C)O[C@H]3CC[C@]2(C)[C@@H]1Cc1c(O)c(C)c(C)oc1=O |  |  |  |  |  |  |  |  |  |  |  | inactive | inactive | inactive | inactive | inactive | inactive
7 | C=C1CC[C@@H]2[C@](C)(CC[C@H]3O[C@H](C=C(C)C)C[C@@]23C)[C@@H]1Cc1c(OC)c(C)c(C)oc1=O | 6.40 | 4.80 | 4.42 | 4.32 | 6.00 |  |  |  |  |  |  |  |  |  |  |  | 
